Measured values: ChEMBL document CHEMBL1137395, “Synthesis and antiviral activity of 5-substituted cytidine analogues: identification of a potent inhibitor of viral RNA-dependent RNA polymerases” (J Med Chem, 2006)
The source made the active and inactive calls. The calls are words filed in the database; no cut-off is given here.

Assays:
[1] = system: HeLa; assay: Viability of human HeLa S3 cells; assay type: functional; parameters: concentration or dose not given beside the values
How it was run: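 HeLa S3 cells exposed to compound for 7 h, then allowed to recover without compound for 24 h; viability recorded at four concentrations.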

[2] = system: Enterovirus C; assay: Antiviral activity against poliovirus in HeLa S3 cells assessed as reduction in viral titer; assay type: functional, organism-based
How it was run: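 HeLa S3 cells pretreated with compound 1 h, then infected with 10⁶ PFU poliovirus (high MOI); after 15 min adsorption, fresh medium containing compound added and infection run a further 6 h. Cell-associated virus titered by plaque assay.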

[3] = system: Coxsackievirus B3; assay: Antiviral activity against coxsackievirus B3 in HeLa S3 cells assessed as reduction in viral titer; assay type: functional, organism-based
How it was run: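 HeLa S3 cells were pretreated with compound for 1 h, then infected with 10⁶ PFU CVB3 (high MOI). After 15 min of virus association, fresh medium containing compound was added and infection continued for 6 h. Cell-associated virus was titered by plaque assay. Cytotoxicity was checked separately after 7 h of treatment plus 24 h of recovery without compound.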

[4] = system: Human alphaherpesvirus 1; assay: Antiviral activity against herpes simplex virus 1; assay type: functional, organism-based
[5] = system: Human alphaherpesvirus 2; assay: Antiviral activity against herpes simplex virus 2; assay type: functional, organism-based
[6] = system: Human immunodeficiency virus 1; assay: Antiviral activity against HIV1; assay type: functional, organism-based
[7] = target: Genome polyprotein (Human poliovirus 1 Mahoney, UniProt P03300); assay: Binding affinity to poliovirus RNA dependent RNA polymerase; parameters: species or system Enterovirus C
How it was run: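 Purified poliovirus RdRP complexed with ³²P end-labeled symmetrical 10-mer RNA primer-template (S/S–G); nucleotide incorporation opposite G followed, products separated by denaturing PAGE; Kd and kpol derived from incorporation kinetics.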

Sequence of Genome polyprotein (P03300 1749-2209 limits assumed): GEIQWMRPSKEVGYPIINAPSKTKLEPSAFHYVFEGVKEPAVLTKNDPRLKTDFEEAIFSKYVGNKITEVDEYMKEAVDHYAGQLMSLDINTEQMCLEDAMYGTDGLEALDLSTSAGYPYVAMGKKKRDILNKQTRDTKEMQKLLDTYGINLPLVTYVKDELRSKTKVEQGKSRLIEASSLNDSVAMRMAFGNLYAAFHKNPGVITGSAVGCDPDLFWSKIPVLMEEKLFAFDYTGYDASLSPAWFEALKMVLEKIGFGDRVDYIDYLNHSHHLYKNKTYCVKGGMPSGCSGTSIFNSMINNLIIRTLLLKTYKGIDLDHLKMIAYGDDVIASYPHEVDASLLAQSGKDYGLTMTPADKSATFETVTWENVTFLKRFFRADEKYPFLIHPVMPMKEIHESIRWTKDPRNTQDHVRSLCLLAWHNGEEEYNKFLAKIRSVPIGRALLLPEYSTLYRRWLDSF

**Q.** How did the Activity [1] turn out when `Nc1nc(=O)n([C@@H]2O[C@H](CO)[C@@H](O)[C@H]2O)cc1Br` was run?
**A.** Its Activity is 63%.

**Q.** Which Activity [1] does the source give for `NC(=O)c1ncn([C@@H]2O[C@H](CO)[C@@H](O)[C@H]2O)n1` [RIBAVIRIN] here?
**A.** Its Activity is 70%.

**Q.** What about the Activity [2] of the same compound?
**A.** The Activity was “Dose-dependent effect”.

**Q.** What about the Activity [3] of the same compound?
**A.** Its Activity is “Dose-dependent effect”.

**Q.** How did the Activity [1] turn out when `Nc1cn([C@@H]2O[C@H](CO)[C@@H](O)[C@H]2O)c(=O)nc1N` was run?
**A.** Its Activity is 62%.

**Q.** And the Activity [2]?
**A.** The Activity was “Active”.

**Q.** And the Activity [3]?
**A.** Its Activity is “Active”.

**Q.** Which Activity [1] does the source give for `Nc1nc(=O)n([C@@H]2O[C@H](CO)[C@@H](O)[C@H]2O)cc1[N+](=O)[O-]` here?
**A.** The Activity was 80%.

**Q.** What about the Activity [2] of the same compound?
**A.** Its Activity is “Active”.

**Q.** And the Activity [3]?
**A.** The Activity was “Active”.

**Q.** For `Nc1nc(=O)n([C@H]2C[C@H](O)[C@@H](CO)O2)cc1Br`, which Activity [1] is on record?
**A.** Its Activity is 93%.

**Q.** And the Activity [2]?
**A.** Its Activity is “inactive”.

**Q.** And the Activity [3]?
**A.** Its Activity is “inactive”.

**Q.** With `Nc1nc(=O)n([C@@H]2O[C@H](CO)[C@@H](O)[C@H]2O)cc1O` as the compound, how does the Activity [1] read?
**A.** The Activity was 36%.

**Q.** `Nc1nc(=O)n([C@H]2C[C@H](O)[C@@H](CO)O2)cc1O` was tested. Which Activity [1] did it give?
**A.** The Activity was 82%.

**Q.** And the Activity [2]?
**A.** The Activity was “inactive”.

**Q.** What about the Activity [3] of the same compound?
**A.** The Activity was “inactive”.

**Q.** How did the Activity [4] turn out when `Nc1nc(=O)n([C@H]2C[C@H](O)[C@@H](CO)O2)cc1[N+](=O)[O-]` was run?
**A.** The Activity was “Active”.

**Q.** What about the Activity [5] of the same compound?
**A.** The Activity was “Active”.

**Q.** What about the Activity [6] of the same compound?
**A.** The Activity was “Active”.

**Q.** With `Nc1nc(=O)n([C@@H]2O[C@H](CO[P@@](=O)(O)O[P@](=O)(O)OP(=O)(O)O)[C@@H](O)[C@H]2O)cc1[N+](=O)[O-]` as the compound, how does the Kd [7] read?
**A.** The Kd was 1080 nM.
